Test results reported in ChEMBL document CHEMBL1212851, “Baculiferins A-O, O-sulfated pyrrole alkaloids with anti-HIV-1 activity, from the Chinese marine sponge Iotrochota baculifera” (Bioorg Med Chem, 2010).
≈ marks a conversion by molar mass, not a printed value. Calls of active or inactive are those of the source. No cut-off for these calls is given here.

Tests used:
HCT-8 = test: Cytotoxicity against human HCT8 cells; type: functional, cell-based; settings: for IC50: pooled result: one value given for 4 cell lines, strains, targets or settings
A2780 = test: Cytotoxicity against human A2780 cells; type: functional, cell-based
[1] = tested on: Human immunodeficiency virus 1; test: Antiviral activity against HIV1 infected in human HEK293 cells assessed as inhibition of viral replication; type: functional, organism-based
How it was run: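 VSVG-pseudotyped HIV-luc virus system in HEK-293 cells, used to assess inhibition of HIV-1 replication.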

Bel-7402 = test: Cytotoxicity against human Bel7402 cells; type: functional, cell-based
BGC-823 = test: Cytotoxicity against human BGC823 cells; type: functional, cell-based
A549 = test: Cytotoxicity against human A549 cells; type: functional, cell-based
[2] = tested on: Human immunodeficiency virus 1; test: Antiviral activity against HIV1 3B infected in human MT4 cells after 5 days by p24 antigen detection assay; type: functional, organism-based; settings: Human immunodeficiency virus 1, 3B, MT4, 120 h
How it was run: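 MT-4 cells infected with 10000 TCID50 HIV-1 IIIB for 2 h at 37 °C, washed, then plated at 5 × 10^4 cells per well. Compounds added from 250 µg/mL in fivefold serial dilutions, five dilutions with four replicates each. Cultures held 5 d at 37 °C in 5% CO2. On day 3 half the supernatant was replaced with fresh compound or medium. On day 5 supernatant p24 measured, inhibition computed relative to virus control, and IC50 taken by linear regression.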

[3] = tested on: Human immunodeficiency virus 1; test: Antiviral activity against HIV1 3B infected in human MAGI cells after 40 to 48 hrs assessed as inhibition of viral life cycle; type: functional, organism-based; settings: Human immunodeficiency virus 1, 3B
How it was run: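 HeLa-CD4-LTR-β-gal (MAGI) indicator cells plated at 6000 per well and infected with 2000 TCID50 HIV-1 IIIB. Compounds added in fourfold serial dilutions, five dilutions with four replicates each, at a final top concentration of half the 200 µg/mL stock dilution. Cells incubated 40–48 h at 37 °C in 5% CO2, then fixed, stained, and blue cells counted by microscopy. Single-round infection.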

[4] = tested on: Human immunodeficiency virus 1; test: Binding affinity to HIV1 recombinant Vif at 20 ug/ml
How it was run: (§1)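 Recombinant gp41, Vif or APOBEC3G each immobilized on a CM5 sensor chip in a separate flow cell. Binding monitored by surface plasmon resonance on a BIAcore instrument.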

[5] = target: DNA dC->dU-editing enzyme APOBEC-3G (Homo sapiens) (UniProt Q9HC16); test: Binding affinity to human recombinant APOBEC3G at 20 ug/ml; how it was run: as §1
Sequence of DNA dC->dU-editing enzyme APOBEC-3G (Homo sapiens) (Q9HC16 whole entry): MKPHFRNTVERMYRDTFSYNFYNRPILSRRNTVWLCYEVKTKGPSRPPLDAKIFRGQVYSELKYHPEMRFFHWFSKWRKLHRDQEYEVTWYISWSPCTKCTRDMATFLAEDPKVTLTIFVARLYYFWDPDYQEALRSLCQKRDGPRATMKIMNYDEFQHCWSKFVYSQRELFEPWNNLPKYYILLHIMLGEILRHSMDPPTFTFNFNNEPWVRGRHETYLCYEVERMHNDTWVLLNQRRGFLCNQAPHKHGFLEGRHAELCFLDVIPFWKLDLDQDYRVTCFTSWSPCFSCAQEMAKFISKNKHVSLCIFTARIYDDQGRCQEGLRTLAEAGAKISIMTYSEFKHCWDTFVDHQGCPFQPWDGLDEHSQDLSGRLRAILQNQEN

[6] = tested on: Human immunodeficiency virus 1; test: Binding affinity to HIV1 recombinant gp41 at 20 ug/ml; how it was run: as §1
Candida albicans [7] = test: Effect on brefeldin A MIC against Candida albicans isolate GU4 in presence of 30 uM compound by two fold dilution method
Candida albicans [8] = test: Multidrug reversal activity in Candida albicans isolate GU5 assessed as brefeldin A MIC in presence of 30 uM compound expressing CDR1 and CDR2 by two fold dilution method

SMILES | IC50 (HCT-8) [µM] | Activity (A2780) | Activity [1] | Activity (HCT-8) | Activity (Bel-7402) | Activity (BGC-823) | Activity (A549) | IC50 [2] [µg/mL] | IC50 [3] [µg/mL] | RU [4] [pg/mm2] | RU [5] [pg/mm2] | RU [6] [pg/mm2] | MIC (Candida albicans [7]) [µg/mL] | MIC (Candida albicans [8]) [µg/mL] | IC50 (A2780) [µM]
O=c1oc2cc(O)c(O)cc2c2c1[nH]c1c(=O)oc3cc(O)c(OS(=O)(=O)O)cc3c12 [BACULIFERIN O] | 33.1 | inactive | inactive | – | – | – | – | – | – | – | – | – | – | – | –
O=C1C(c2ccc(O)c(OS(=O)(=O)O)c2)=c2c(c3c(n2CCc2ccc(O)cc2)=C(c2ccc(O)c(O)c2)C(=O)c2cc(O)c(OS(=O)(=O)O)cc2-3)-c2cc(O)c(O)cc21 [BACULIFERIN F] | – | inactive | inactive | inactive | inactive | inactive | inactive | 4.6 (≈ 5.36 µM) | 2.7 (≈ 3.15 µM) | 362 | 992 | 109 | 12.5 | 50 | –
O=C(O)Cn1c2c(c3c1=C(c1ccc(O)c(O)c1)C(=O)c1cc(O)c(O)cc1-3)-c1cc(O)c(O)cc1C(=O)C=2c1ccc(O)c(O)c1 [BACULIFERIN L] | – | inactive | inactive | inactive | inactive | inactive | inactive | 7 (≈ 11 µM) | 4.1 (≈ 6.45 µM) | 1980 | 2170 | 469 | – | – | –
O=C1C(c2ccc(O)c(O)c2)=c2c(c3c(n2CCc2ccc(O)cc2)=C(c2ccc(O)c(O)c2)C(=O)c2cc(O)c(OS(=O)(=O)O)cc2-3)-c2cc(O)c(O)cc21 [BACULIFERIN A] | – | inactive | inactive | inactive | inactive | inactive | inactive | 7.6 (≈ 9.77 µM) | 3.7 (≈ 4.76 µM) | 111 | 171 | 17.1 | 12.5 | 50 | –
O=C1C(c2ccc(O)c(OS(=O)(=O)O)c2)=c2c(c3c(n2CCc2ccc(O)cc2)=C(c2ccc(O)c(OS(=O)(=O)O)c2)C(=O)c2cc(O)c(OS(=O)(=O)O)cc2-3)-c2cc(O)c(O)cc21 [BACULIFERIN G] | 19.7 | – | inactive | – | – | – | – | 3.2 (≈ 3.41 µM) | 4.4 (≈ 4.69 µM) | 447 | 572 | 125 | – | – | 19.7
O=C(O)Cn1c2c(c3c1=C(c1ccc(O)c(O)c1)C(=O)c1cc(O)c(OS(=O)(=O)O)cc1-3)-c1cc(O)c(O)cc1C(=O)C=2c1ccc(O)c(O)c1 [BACULIFERIN M] | 65.8 | inactive | inactive | – | – | – | – | 5 (≈ 6.99 µM) | 0.2 (≈ 0.279 µM) | 1900 | 2460 | 380 | 12.5 | 50 | –
O=C1C(c2ccc(O)c(O)c2)=c2c(c3c(n2CCc2ccc(O)cc2)=C(c2ccc(O)c(OS(=O)(=O)O)c2)C(=O)c2cc(O)c(O)cc2-3)-c2cc(O)c(O)cc21 [BACULIFERIN B] | – | inactive | inactive | inactive | inactive | inactive | inactive | 2.2 (≈ 2.83 µM) | 1.3 (≈ 1.67 µM) | 152 | 89.7 | 12.9 | 12.5 | 50 | –
O=C1C(c2ccc(O)c(O)c2)=c2c(c3c(n2CCc2ccc(O)cc2)=C(c2ccc(O)c(O)c2)C(=O)c2cc(O)c(O)cc2-3)-c2cc(O)c(O)cc21 [PURPURONE] | – | inactive | inactive | inactive | inactive | inactive | inactive | > 25 | > 25 | -25.7 | -26.3 | -23 | 12.5 | 25 | –
